How the values were obtained:
[1] = target: T1, 5-hydroxytryptamine receptor 1A (Homo sapiens) (UniProt P08908); conditions: HeLa
T1 sequence (whole entry): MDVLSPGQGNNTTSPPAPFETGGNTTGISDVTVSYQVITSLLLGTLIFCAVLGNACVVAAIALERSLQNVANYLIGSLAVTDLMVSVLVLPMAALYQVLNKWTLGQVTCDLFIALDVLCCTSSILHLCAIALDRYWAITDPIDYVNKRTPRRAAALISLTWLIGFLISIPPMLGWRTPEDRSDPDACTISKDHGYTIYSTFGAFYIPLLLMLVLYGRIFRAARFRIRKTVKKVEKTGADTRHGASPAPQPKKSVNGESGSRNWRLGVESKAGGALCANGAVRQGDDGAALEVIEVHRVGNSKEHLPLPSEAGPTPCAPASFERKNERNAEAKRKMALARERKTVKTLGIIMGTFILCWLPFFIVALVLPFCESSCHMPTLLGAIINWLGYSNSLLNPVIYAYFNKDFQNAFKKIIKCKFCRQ

[2] = target: T2, Alpha-1B adrenergic receptor (Homo sapiens, UniProt P35368); assay: Displacement of [3H]prazosin from human cloned Alpha-1B adrenergic receptor
T2 sequence (P35368 whole entry): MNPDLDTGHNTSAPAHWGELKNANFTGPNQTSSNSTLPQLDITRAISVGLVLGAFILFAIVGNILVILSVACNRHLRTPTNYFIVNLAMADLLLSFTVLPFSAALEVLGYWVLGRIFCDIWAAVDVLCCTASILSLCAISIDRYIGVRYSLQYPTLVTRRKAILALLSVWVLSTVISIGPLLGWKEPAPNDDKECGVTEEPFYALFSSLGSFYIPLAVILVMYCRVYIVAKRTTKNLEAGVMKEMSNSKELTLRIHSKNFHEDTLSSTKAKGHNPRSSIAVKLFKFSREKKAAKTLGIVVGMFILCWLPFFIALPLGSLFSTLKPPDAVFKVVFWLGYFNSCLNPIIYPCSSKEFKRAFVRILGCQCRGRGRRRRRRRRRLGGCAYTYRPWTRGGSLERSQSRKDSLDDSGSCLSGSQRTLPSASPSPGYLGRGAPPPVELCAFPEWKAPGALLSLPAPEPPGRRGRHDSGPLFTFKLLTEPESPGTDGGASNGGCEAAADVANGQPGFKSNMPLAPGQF
Method in brief: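 CHO cells stably transfected with each human α1 subtype; 30 μg membrane protein in 50 mM Tris-HCl pH 7.4 with 0.1–0.4 nM [3H]prazosin, 30 min at 25 °C. Competitors 1 pM–10 μM. Nonspecific binding defined with 10 μM phentolamine. Filtration, scintillation counting. Ki by Cheng–Prusoff; 2–3 experiments in triplicate.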

[3] = target: Serotonin 2 (5-HT2) receptor (Rattus norvegicus, UniProt P30994+P08909+P14842); assay: Displacement of [3H]ketanserin from rat brain 5-hydroxytryptamine 2 receptor
Method in brief: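 Rat cerebral cortex membranes (male Sprague–Dawley) in Tris-HCl pH 7.4 with 10 μM pargiline and 0.1% ascorbic acid were incubated 20 min at 37 °C with 0.7–1.3 nM [3H]ketanserin (5-HT2A). Nonspecific binding was defined by 2 μM ketanserin. Bound label was counted after filtration, and Ki was derived by Cheng–Prusoff.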

[4] = target: T3, Adrenergic receptor alpha-2 (Rattus norvegicus, UniProt P22086+P19328+P22909); assay: Displacement of [3H]rauwolscine from rat brain Alpha-2 adrenergic receptor
T3 sequence (P22086 whole entry): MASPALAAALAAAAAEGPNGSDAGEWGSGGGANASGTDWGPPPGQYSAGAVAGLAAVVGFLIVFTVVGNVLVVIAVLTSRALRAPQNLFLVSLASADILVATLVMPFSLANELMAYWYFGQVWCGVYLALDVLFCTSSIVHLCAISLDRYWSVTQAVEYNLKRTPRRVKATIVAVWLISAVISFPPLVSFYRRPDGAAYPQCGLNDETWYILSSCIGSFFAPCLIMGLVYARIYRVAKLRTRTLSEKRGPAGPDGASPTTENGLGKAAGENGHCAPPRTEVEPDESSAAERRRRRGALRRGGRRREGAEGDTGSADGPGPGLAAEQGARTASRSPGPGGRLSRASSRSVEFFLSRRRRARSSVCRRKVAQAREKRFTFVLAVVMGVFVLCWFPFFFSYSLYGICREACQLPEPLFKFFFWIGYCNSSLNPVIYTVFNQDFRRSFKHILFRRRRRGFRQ
T3 sequence (P19328 whole entry): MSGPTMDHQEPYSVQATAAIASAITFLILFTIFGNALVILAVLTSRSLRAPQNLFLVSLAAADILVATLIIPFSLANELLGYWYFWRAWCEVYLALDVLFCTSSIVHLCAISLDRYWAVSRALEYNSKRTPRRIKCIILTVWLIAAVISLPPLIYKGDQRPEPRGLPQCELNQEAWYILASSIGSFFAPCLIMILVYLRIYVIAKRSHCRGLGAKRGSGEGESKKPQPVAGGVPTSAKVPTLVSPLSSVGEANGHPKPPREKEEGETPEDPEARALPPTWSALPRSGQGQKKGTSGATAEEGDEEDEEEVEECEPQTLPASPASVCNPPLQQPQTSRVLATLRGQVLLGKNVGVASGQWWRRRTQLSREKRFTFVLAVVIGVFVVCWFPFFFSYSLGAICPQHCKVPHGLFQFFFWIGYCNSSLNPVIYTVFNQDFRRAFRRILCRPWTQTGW
T3 sequence (P22909 whole entry): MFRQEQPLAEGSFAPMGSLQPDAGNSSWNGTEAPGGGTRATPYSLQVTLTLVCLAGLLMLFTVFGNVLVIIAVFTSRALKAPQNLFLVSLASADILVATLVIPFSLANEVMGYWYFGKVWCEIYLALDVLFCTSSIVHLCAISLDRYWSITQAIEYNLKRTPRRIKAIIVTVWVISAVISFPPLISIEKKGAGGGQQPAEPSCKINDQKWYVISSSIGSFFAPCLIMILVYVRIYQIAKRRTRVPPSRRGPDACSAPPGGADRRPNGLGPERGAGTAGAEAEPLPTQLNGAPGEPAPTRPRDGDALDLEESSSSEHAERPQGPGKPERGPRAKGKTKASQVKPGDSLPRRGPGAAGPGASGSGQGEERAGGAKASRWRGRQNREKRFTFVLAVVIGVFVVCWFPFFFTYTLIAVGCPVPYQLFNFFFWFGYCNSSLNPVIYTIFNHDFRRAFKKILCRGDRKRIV
Method in brief: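 Rat cerebral cortex membranes (male Sprague–Dawley) were washed in Tris-HCl pH 7.4 and resuspended with 10 μM pargiline and 0.1% ascorbic acid. They were incubated 30 min at 25 °C with 0.5–1.5 nM [3H]rauwolscine. Nonspecific binding was taken with 10 μM phentolamine. Filtration and scintillation counting followed, and Ki was obtained by Cheng–Prusoff.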

D(2) dopamine receptor = D(2) dopamine receptor (Rattus norvegicus, UniProt P61169); assay: Displacement of [3H]spiperone from rat brain Dopamine receptor D2
Sequence of D(2) dopamine receptor (P61169 whole entry): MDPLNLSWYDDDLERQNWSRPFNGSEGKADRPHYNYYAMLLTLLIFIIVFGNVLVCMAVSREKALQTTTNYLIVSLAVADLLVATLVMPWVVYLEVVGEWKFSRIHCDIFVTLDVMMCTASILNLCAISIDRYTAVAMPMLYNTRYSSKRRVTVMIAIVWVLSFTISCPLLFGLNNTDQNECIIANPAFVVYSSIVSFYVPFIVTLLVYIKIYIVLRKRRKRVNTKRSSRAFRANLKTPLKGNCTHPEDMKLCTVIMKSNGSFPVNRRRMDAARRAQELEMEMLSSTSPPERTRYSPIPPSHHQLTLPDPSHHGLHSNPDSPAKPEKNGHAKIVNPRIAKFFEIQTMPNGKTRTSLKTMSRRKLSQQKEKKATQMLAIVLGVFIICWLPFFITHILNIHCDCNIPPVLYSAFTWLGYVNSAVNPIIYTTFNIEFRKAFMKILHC
Method in brief: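 Striata from male Sprague–Dawley rats homogenized in Tris-HCl pH 7.4. Buffer held 10 μM pargiline, 0.1% ascorbic acid, 120 mM NaCl, 5 mM KCl, 2 mM CaCl2, 1 mM MgCl2. Incubated with 0.2–0.6 nM [3H]spiperone for 15 min at 37 °C. Nonspecific binding defined with 1 μM (+)-butaclamol. Filtration, scintillation counting. Ki by Cheng–Prusoff.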

[5] = target: T1, 5-hydroxytryptamine receptor 1A (Homo sapiens); conditions: HeLa; remark: listed apart in the source
[6] = target: T4, Alpha-1B adrenergic receptor (Rattus norvegicus) (UniProt P15823); assay: Antagonism of Alpha-1B adrenergic receptor subtype (-)-phenylephrine-induced contraction of rat spleen; type: functional, tissue-based
T4 sequence (whole entry): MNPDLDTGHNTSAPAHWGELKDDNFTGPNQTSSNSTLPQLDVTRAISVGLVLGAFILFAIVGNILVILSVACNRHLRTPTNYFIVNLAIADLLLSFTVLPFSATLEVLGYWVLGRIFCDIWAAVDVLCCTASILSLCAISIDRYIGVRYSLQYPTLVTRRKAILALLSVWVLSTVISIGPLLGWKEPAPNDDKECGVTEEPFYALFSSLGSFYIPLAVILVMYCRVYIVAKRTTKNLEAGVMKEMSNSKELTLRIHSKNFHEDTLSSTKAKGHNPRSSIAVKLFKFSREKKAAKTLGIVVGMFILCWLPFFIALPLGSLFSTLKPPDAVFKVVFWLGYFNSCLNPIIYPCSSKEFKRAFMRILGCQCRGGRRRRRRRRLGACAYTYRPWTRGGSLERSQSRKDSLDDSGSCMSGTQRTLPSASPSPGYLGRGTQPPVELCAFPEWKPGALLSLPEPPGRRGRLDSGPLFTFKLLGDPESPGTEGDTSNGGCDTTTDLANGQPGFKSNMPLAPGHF
Method in brief: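 Rat spleen, isometric cumulative (–)-phenylephrine curves at 30-min intervals; first discarded, second taken as control. Antagonist was equilibrated 30 min before the next curve.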

| Compound | pD2 [1] | Log Ki [3] | Log Ki [4] | also measured |
| --- | --- | --- | --- | --- |
| NCCc1c[nH]c2ccc(C(N)=O)cc12 | 8.45 |  |  |  |
| NCCc1c[nH]c2ccc(O)cc12 | 7.3 |  |  |  |
| CCCN(CCC)C1CCc2cccc(O)c2C1 (stereo unspecified) [8-OH-DPAT] |  | < -6 | -6.08 | Ki [2]: > 1000 nM; Log Ki (D(2) dopamine receptor): < -6 |
| COc1ccccc1N1CCN(CCN2C(=O)CC3(CCCC3)CC2=O)CC1 [BMY-7378] |  | -6.31 | -5.93 | pD2 [5]: 9.27; pKb [6]: 7.55; Ki (D(2) dopamine receptor): 49 nM |
